The record followed here is ChEMBL document CHEMBL1139725, “Synthesis and SAR of novel hydantoin derivatives as selective androgen receptor modulators” (2006).

Calls of active or inactive are those of the source. The calls are words filed in the database; no cut-off is given here.

For test [1], the species on record is Rattus norvegicus. Kind of test: Stimulation of levator ani muscle weight in Sprague-Dawley rat relative to testosterone. It counts as functional. The essentials: (§1)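 Agonist mode of a five-day modified Hershberger assay in immature (about 50 g) castrated male Sprague–Dawley rats. Activity is % stimulation of tissue weight, with vehicle-treated control set to 0% and testosterone-alone control to 100%.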

The species entered for test [2] is Rattus norvegicus. The experiment in a line: Stimulation of prostate weight in Sprague-Dawley rat relative to testosterone. The conditions noted are these: Prostate gland. It counts as functional, organism-based. Summed up:
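Immature castrated male Sprague–Dawley rats (about 50 g) were dosed for five days. Prostate weight was expressed as percent stimulation: vehicle-treated controls were set to 0% and testosterone-alone controls to 100%. The testosterone propionate reference was given subcutaneously at the nape of the neck at 5 mg/kg in sesame oil.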

The test system of test [3] is Rattus norvegicus. The experiment in a line: Inhibition of seminal vesicle weight in Sprague-Dawley rat at 2 mg/day, po relative to control. Format: functional. The essentials:
(§2)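 Five-day antagonist assay in immature (about 50 g) castrated male Sprague–Dawley rats. Compound given po in 20% cyclodextrin once daily at 2 mg/day for 5 days, with testosterone propionate co-dosed sc in sesame oil at 0.1 mg/d ([…]). Read-out is % inhibition of testosterone-enhanced tissue weight, with vehicle control set to 100% and testosterone-alone control to 0%; n = 3/group.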

The subject of test [4] is Rattus norvegicus. Kind of test: Inhibition of prostate weight in Sprague-Dawley rat at 2 mg/day, po relative to control. It counts as functional, Prostate gland. The essentials:
as §2

For test [5], the species on record is Rattus norvegicus. The experiment in a line: Stimulation of levator ani muscle weight in Sprague-Dawley rat at 2 mg/day relative to testosterone. It counts as functional. The essentials:
as §1

For test [6], the system named is Rattus norvegicus. Kind of test: Stimulation of prostate weight in Sprague-Dawley rat at 2 mg/day, po relative to testosterone. It counts as functional, Prostate gland. Summed up: as §1
Test [7] has as its system Rattus norvegicus. The experiment in a line: Stimulation of levator ani muscle weight Sprague-Dawley rat at 5 mg/kg, sc. As to conditions: route subcutaneous. Format: functional. Summed up:
(§3)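 Testosterone propionate injected sc at the nape of the neck at 5 mg/kg in sesame oil, in immature (about 50 g) castrated male Sprague–Dawley rats in a five-day modified Hershberger assay. Read-out is stimulation of tissue weight.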

Test [8] concerns Rattus norvegicus. The experiment in a line: Stimulation of prostate weight in Sprague-Dawley rat at 5 mg/kg, sc. As to conditions: route subcutaneous. Format: functional, Prostate gland. Summed up:
as §3

The species named for test [9] is Rattus norvegicus. Kind of test: Stimulation of prostate weight in Sprague-Dawley rat at 3 mg/day relative to testosterone. It counts as functional, Prostate gland. Summed up:
as §1

`C[C@@]12CCCN1C(=O)N(c1ccc(C#N)c(C(F)(F)F)c1)C2=O`: the outcome in test [1] and in [2] was inactive. The results for the Inhibition in test [3] and in test [4] were less than 10% and 69%, respectively.

Consider `CC12CNC(=O)N1C(=O)N(c1ccc([N+](=O)[O-])c(C(F)(F)F)c1)C2=O` (stereo unspecified), for which the Inhibition in test [3] is recorded as 15%; in test [4], 32%.

For `C[C@@]12CCCN1C(=S)N(c1ccc(C#N)c(C(F)(F)F)c1)C2=O`, the result in [1] and in [2] was inactive. Moreover, the Inhibition turned out to be 95% in test [3] and 78% in [4].

In the case of `C[C@@]12CC(C(F)(F)F)=NN1C(=O)C(=O)N(c1ccc(C#N)c(C(F)(F)F)c1)C2=O`, the Activity in [5] amounted to 21%; in test [6] it was 12%. In test [4], this compound returned an Inhibition of 27%.

`CC12CC(C(F)(F)F)=NN1C(=O)N(c1ccc([N+](=O)[O-])c(C(F)(F)F)c1)C2=O` (stereo unspecified): the figures for the Activity in [5] and in test [6] were 73% and 51%, respectively. This compound yielded an Inhibition in [4] of 39%.

For `CC12COC(=O)N1C(=O)N(c1ccc([N+](=O)[O-])c(C(F)(F)F)c1)C2=O` (stereo unspecified), the Inhibition in test [3] is 28%; in test [4] it was 43%.

As to `CN1CC2(C)C(=O)N(c3ccc(Cl)c(C(F)(F)F)c3)C(=O)N2C1=O` (stereo unspecified), the Inhibition is given as 85% in [3] and 77% in test [4].

Regarding `CCOC(=O)C1=NN2C(=O)N(c3ccc(C#N)c(C(F)(F)F)c3)C(=O)C2(C)C1` (stereo unspecified), the Activity in test [1] and in test [6] was less than 10% each time. The Inhibition in test [4] stood at 16%.

For the compound `CC(=O)Nc1ccc(C2=NN3C(=O)N(c4ccc(C#N)c(C(F)(F)F)c4)C(=O)C3(C)C2)cc1` (stereo unspecified), the Activity in test [5] is listed as 13%; in test [6], less than 10%. The compound also gave an Inhibition in [4] of 25%.

Regarding `CC12COC(=O)N1C(=O)N(c1ccc(C#N)c(C(F)(F)F)c1)C2=O` (stereo unspecified), the values for the Inhibition in test [3] and in [4] were 80% and 75%, respectively.

With `CCOC(=O)C1=NN2C(=O)C(=O)N(c3ccc(C#N)c(C(F)(F)F)c3)C(=O)C2(C)C1` (stereo unspecified), the Activity in test [5] and in test [6] was less than 10% throughout. Besides, the Inhibition in test [4] is 15%.

`CCC(=O)O[C@H]1CC[C@H]2[C@@H]3CCC4=CC(=O)CC[C@]4(C)[C@H]3CC[C@]12C` [TESTOSTERONE PROPIONATE]: the Activity in test [7] and in [8] was 100% each time.

Turning to `CC12CNC(=O)N1C(=O)N(c1ccc(C#N)c(C(F)(F)F)c1)C2=O` (stereo unspecified), the Inhibition was found to be 86% in [3] and 79% in [4].

`CC12CNC(=O)N1C(=O)N(c1ccc(Cl)c(C(F)(F)F)c1)C2=O` (stereo unspecified): the Inhibition in [3] stood at 19%; in test [4], 33%.

Take `CC12COC(=O)N1C(=O)N(c1ccc(Cl)c(C(F)(F)F)c1)C2=O` (stereo unspecified): the Inhibition is reported as 51% in [3] and 55% in test [4].

On to `CN1CC2(C)C(=O)N(c3ccc(C#N)c(C(F)(F)F)c3)C(=O)N2C1=O` (stereo unspecified), for which the Inhibition is recorded as 85% in test [3] and 87% in [4].

For the compound `C[C@@]12CC(C(F)(F)F)=NN1[S+]([O-])N(c1ccc(C#N)c(C(F)(F)F)c1)C2=O` (stereo partly specified), the Activity in test [5] is reported as 117%; in [6] it was 58%. Further, the Inhibition in [4] was 41%.

In the case of `CC12CC=NN1C(=O)N(c1ccc(C#N)c(C(F)(F)F)c1)C2=O` (stereo unspecified), the Activity in test [5] and in [6] was less than 10% in each case. This compound returned an Inhibition in [4] of 26%.

Take `C[C@@]12CC(C(F)(F)F)=NN1S(=O)(=O)N(c1ccc(C#N)c(C(F)(F)F)c1)C2=O`: the Activity in [5] is given as 66%; in test [6] it was 41%. Besides, the Inhibition in test [4] was found to be 28%.

Turning to `C[C@@]12CCCN1C(=S)N(c1ccc(Cl)c(C(F)(F)F)c1)C2=O`, the result in test [1] and in [2] was inactive. For the same compound, the Inhibition in [3] was less than 10%; in test [4], 19%.

On to `C[C@]12CC(C(F)(F)F)=NN1C(=O)N(c1ccc(C#N)c(C(F)(F)F)c1)C2=O`, for which the Activity in [1] worked out at 42%; in [9], 14%. In test [4], this compound came in with an Inhibition of 21%.

Regarding `C[C@@]12CC(C(F)(F)F)=NN1C(=O)N(c1ccc(C#N)c(C(F)(F)F)c1)C2=O`, the Activity in test [1] is recorded as 75%; in [9] it was 11%. In test [4], the Inhibition came to 26%.

As for `C[C@@]12CCCN1C(=S)N(c1ccc(Cl)c(Cl)c1)C2=O`, the result in test [1], in test [2] and in [6] (Prostate gland) was inactive. The Inhibition in test [3] worked out at 27%; in test [4], 17%.

On to `C[C@@]12CCCN1C(=O)N(c1ccc(Cl)c(Cl)c1)C2=O`, for which the outcome in test [1], in test [2] and in [6] (Prostate gland) was inactive. Moreover, the Inhibition came out at 16% in test [3] and 11% in test [4].

In the case of `CCOC(=O)C1=NN2C(=O)N(c3ccc([N+](=O)[O-])c(C(F)(F)F)c3)C(=O)C2(C)C1` (stereo unspecified), the Activity in [5] and in test [6] was less than 10% in each case. The Inhibition in test [4] was found to be 35%.

For `C[C@@]12CCCN1C(=O)N(c1ccc(Cl)c(C(F)(F)F)c1)C2=O`, the result in test [1] and in test [2] was inactive. The Inhibition in test [3] is on record as less than 10%; in test [4], 32%.

As to `CC(O)(CS(=O)(=O)c1ccc(F)cc1)C(=O)Nc1ccc(C#N)c(C(F)(F)F)c1` (stereo unspecified) [BICALUTAMIDE], the outcome in [1] and in test [2] was inactive. The Inhibition amounted to 80% in test [3] and 70% in [4].
